Test results published in ChEMBL document CHEMBL1764953, “Discovery of orally active carboxylic acid derivatives of 2-phenyl-5-trifluoromethyloxazole-4-carboxamide as potent diacylglycerol acyltransferase-1 inhibitors for the potential treatment of obesity and diabetes” (J Med Chem, 2011).
In brackets after ≈: the same amount, converted by molar mass. Activity calls are given as the source filed them. No cut-off for these calls is given here.

How the values were obtained:
Cytochrome P450 2D6 = Cytochrome P450 2D6 (Homo sapiens, UniProt P10635); experiment: Inhibition of CYP2D6; format: ADME
[1] = Oral bioavailability in Beagle dog at 10 mg/kg; format: ADME, organism-based, Canis lupus familiaris; details: in vivo
Method in brief: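 Plasma extracted by acetonitrile precipitation and quantified by LC-MS/MS (5.0–5000 ng/mL); noncompartmental PK; bioavailability relative to 5 mg/kg iv; mean of n = 3.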

[2] = Cmax in diet-induced obese rat at 1 mg/kg, po administered once daily for 3 weeks; format: ADME, organism-based; set-up: dose 1 mg/kg, route oral; details: in vivo
[3] = Oral bioavailability in Hanover Wistar rat at 10 mg/kg; format: ADME, organism-based; details: in vivo
Method in brief: (§1)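 Hanover Wistar rats (n = 3) with jugular/femoral cannulae, oral gavage of a 2 mg/mL suspension in 2% Klucel LF with 0.1% Tween 80; femoral-vein sampling, EDTA plasma, acetonitrile precipitation, LC-MS/MS (5.0–5000 ng/mL), noncompartmental analysis; F relative to 5 mg/kg iv; mean of n = 3.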

Rattus norvegicus [4] = experiment: Antidiabetic activity in diet-induced obese Sprague-Dawley rat assessed as decrease in glucose excursion at 3 mg/kg, po administered once daily for 3 weeks by OGTT; format: functional; set-up: scale not given: the % may be the effect or the level left
Method in brief: (§2)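 Male Sprague-Dawley DIO rats (n = 10/group), 550–650 g, reverse light/dark cycle, high fat diet from 7 weeks of age; dosed po once daily in Klucel suspension.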

[5] = Cmax in Hanover Wistar rat at 10 mg/kg, po by LC-MS/MS; format: ADME, organism-based; set-up: dose 10 mg/kg, route oral; details: in vivo; method in brief: as §1
[6] = Solubility of the compound at mp 217 degC; format: physicochemical
[7] = Association constant pKa of the compound; format: physicochemical
[8] = Half life in Beagle dog at 5 mg/kg, iv; format: ADME, organism-based, Canis lupus familiaris; set-up: dose 5 mg/kg, route intravenous; details: in vivo
Method in brief: (§3)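 Plasma levels by protein precipitation with acetonitrile and LC-MS/MS (linear range 5.0–5000 ng/mL); noncompartmental analysis; mean of n = 3.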

[9] = Volume of distribution in Hanover Wistar rat at 5 mg/kg, iv; format: ADME, organism-based; set-up: dose 5 mg/kg, route intravenous; details: in vivo
[10] = Tmax in Hanover Wistar rat at 10 mg/kg, po; format: ADME, organism-based; set-up: dose 10 mg/kg, route oral; details: in vivo
Method in brief: (§4)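 Oral gavage to rats (jugular/femoral vein-cannulated, femoral vein blood sampling) or beagle dogs, n = 3, as a 2 mg/mL suspension in 2% Klucel LF with 0.1% Tween 80 in water. Plasma extracted by acetonitrile protein precipitation and quantified by LC-MS/MS (linear 5.0–5000 ng/mL). Noncompartmental analysis; mean of 3.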

Rattus norvegicus [11] = experiment: Antiobesity activity in diet-induced obese rat assessed as decrease in food intake at 1 mg/kg, po administered once daily for 3 weeks; format: functional; set-up: scale not given: the % may be the effect or the level left
Method in brief: (§5)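 Male DIO rats, 19 weeks old, on high fat diet for 12 weeks, dosed po once daily with Klucel (hydroxypropyl cellulose) suspension for 22 days; 10 rats per group. Body weight followed throughout; daily food intake recorded on days 1–3, 8, 9, 15 and 16, values averaged per group.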

Rattus norvegicus [12] = experiment: Antidiabetic activity in diet-induced obese Sprague-Dawley rat assessed as effect on insulin level at 0.3 mg/kg, po administered once daily for 3 weeks measured after 30 mins by OGTT; format: functional, organism-based; set-up: dose 0.3 mg/kg
Method in brief: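 DIO rats (n = 10/group) on high fat diet, dosed po once daily in Klucel suspension for 3 weeks. On day 21 an oral glucose challenge of 2 g/kg was given, and plasma insulin was measured at the 30 min time point.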

[13] = Lipophilicity, log D of the compound; format: physicochemical; details: octanol/water
[14] = Volume of distribution in Beagle dog at 5 mg/kg, iv; format: ADME, organism-based, Canis lupus familiaris; set-up: dose 5 mg/kg, route intravenous; details: in vivo
[15] = Permeability across human Caco2 cells; format: ADME, cell-based; details: Caco-2, read-out: permeability
Rattus norvegicus [16] = experiment: Antiobesity activity in diet-induced obese rat assessed as reduction in body weight gain at 1 mg/kg, po administered once daily for 3 weeks; format: functional; set-up: scale not given: the % may be the effect or the level left; method in brief: as §5
[17] = molecular target: T1, Diacylglycerol O-acyltransferase 1 (Homo sapiens, UniProt O75907); experiment: Inhibition of human DGAT1 expressed in baculovirus infected insect cells after 1 hr using palmitoyl-1-14C-coenzyme A by phospholipid flashplate assay
T1 sequence (O75907 whole entry): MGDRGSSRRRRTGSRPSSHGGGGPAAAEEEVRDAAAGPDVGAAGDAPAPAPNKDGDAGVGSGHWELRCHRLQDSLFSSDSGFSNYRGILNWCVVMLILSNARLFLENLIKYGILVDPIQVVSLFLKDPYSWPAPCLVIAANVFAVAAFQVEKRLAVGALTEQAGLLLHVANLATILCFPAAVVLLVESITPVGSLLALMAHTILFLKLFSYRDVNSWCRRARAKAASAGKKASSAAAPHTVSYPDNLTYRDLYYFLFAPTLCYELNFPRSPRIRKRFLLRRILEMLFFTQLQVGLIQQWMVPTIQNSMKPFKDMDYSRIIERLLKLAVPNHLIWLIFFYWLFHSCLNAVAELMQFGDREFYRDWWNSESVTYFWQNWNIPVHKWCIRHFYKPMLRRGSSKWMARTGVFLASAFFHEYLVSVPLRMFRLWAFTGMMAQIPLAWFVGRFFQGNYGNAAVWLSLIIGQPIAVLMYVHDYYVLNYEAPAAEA

[18] = Extrapolated AUC in Hanover Wistar rat at 10 mg/kg, po; format: ADME, organism-based; set-up: dose 10 mg/kg, route oral; details: in vivo; method in brief: as §1
Rattus norvegicus [19] = experiment: Antiobesity activity in diet-induced obese rat assessed as reduction in body weight gain at 3 mg/kg, po administered once daily for 3 weeks; format: functional; set-up: scale not given: the % may be the effect or the level left; method in brief: as §5
[20] = Half life in Hanover Wistar rat at 5 mg/kg, iv; format: ADME, organism-based; set-up: dose 5 mg/kg, route intravenous; details: in vivo
Method in brief: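 Hanover Wistar rats (n = 3) cannulated in jugular and femoral veins, dosed iv 5 mg/kg via jugular vein as a solution in 2% DMA, 15% PEG400, 77% of 28% HPβCD in pH 7 PBS. Femoral-vein blood, EDTA plasma, acetonitrile precipitation, LC-MS/MS, noncompartmental analysis; mean of n = 3.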

[21] = Tmax in Beagle dog at 10 mg/kg, po; format: ADME, organism-based, Canis lupus familiaris; set-up: dose 10 mg/kg, route oral; details: in vivo; method in brief: as §4
Rattus norvegicus [22] = experiment: Antidiabetic activity in diet-induced obese Sprague-Dawley rat assessed as insulin-mediated decrease in glucose level at 3 mg/kg, po administered once daily for 3 weeks OGTT; format: functional, organism-based; set-up: dose 3 mg/kg; method in brief: as §2
Cytochrome P450 3A4 = Cytochrome P450 3A4 (Homo sapiens, UniProt P08684); experiment: Inhibition of CYP3A4; format: ADME
[23] = Clearance in Beagle dog at 5 mg/kg, iv; format: ADME, organism-based, Canis lupus familiaris; set-up: dose 5 mg/kg, route intravenous; details: in vivo; method in brief: as §3
Rattus norvegicus [24] = experiment: Antidiabetic activity in diet-induced obese Sprague-Dawley rat assessed as decrease in glucose excursion at 0.3 mg/kg, po administered once daily for 3 weeks by OGTT; format: functional, organism-based; set-up: dose 0.3 mg/kg; method in brief: as §2
Rattus norvegicus [25] = experiment: Antiobesity activity in diet-induced obese rat assessed as reduction in plasma triglyceride levels at 3 mg/kg, po qd after 4 hrs challenged with corn oil relative to vehicle treated control; format: functional; set-up: scale not given: the % may be the effect or the level left
Method in brief: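 Male DIO rats given 3 mg/kg po once daily for 1 week, with body weight gain followed. At study end, rats were fasted 4 h and challenged with corn oil 5 mL/kg; plasma triglycerides were measured 4 h later and compared with the vehicle group.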

Cytochrome P450 2D6, sequence (P10635 whole entry): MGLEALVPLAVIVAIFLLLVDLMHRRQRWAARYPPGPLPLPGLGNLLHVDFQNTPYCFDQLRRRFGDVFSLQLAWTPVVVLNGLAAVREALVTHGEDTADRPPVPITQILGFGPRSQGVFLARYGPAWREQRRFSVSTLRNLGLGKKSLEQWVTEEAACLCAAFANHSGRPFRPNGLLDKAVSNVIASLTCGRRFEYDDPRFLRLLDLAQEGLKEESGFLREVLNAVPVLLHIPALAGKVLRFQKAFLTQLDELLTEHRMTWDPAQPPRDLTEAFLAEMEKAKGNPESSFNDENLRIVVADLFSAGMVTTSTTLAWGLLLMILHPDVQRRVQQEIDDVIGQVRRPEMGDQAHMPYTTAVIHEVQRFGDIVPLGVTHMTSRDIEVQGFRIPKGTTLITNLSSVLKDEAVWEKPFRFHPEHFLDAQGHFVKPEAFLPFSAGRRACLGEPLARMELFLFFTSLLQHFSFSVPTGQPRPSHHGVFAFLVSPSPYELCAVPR
Cytochrome P450 3A4, sequence (P08684 whole entry): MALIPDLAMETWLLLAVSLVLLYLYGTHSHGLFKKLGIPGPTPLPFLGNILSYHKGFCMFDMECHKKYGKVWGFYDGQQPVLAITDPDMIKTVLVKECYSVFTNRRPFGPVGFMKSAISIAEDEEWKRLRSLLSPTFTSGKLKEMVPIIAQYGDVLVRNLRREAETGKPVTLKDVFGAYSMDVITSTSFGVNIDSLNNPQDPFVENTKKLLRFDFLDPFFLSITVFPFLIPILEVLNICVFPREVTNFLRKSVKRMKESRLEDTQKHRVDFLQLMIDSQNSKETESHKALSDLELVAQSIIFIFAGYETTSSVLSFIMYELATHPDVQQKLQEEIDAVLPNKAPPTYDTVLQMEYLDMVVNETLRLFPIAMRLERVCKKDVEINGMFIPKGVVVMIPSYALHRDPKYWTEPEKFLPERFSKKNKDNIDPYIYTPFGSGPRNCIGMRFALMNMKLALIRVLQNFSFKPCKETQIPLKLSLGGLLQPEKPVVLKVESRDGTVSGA

O=C(Nc1ccc(C2CCN(C(=O)[C@H]3CC[C@H](C(=O)O)CC3)CC2)cc1)c1nc(-c2ccccc2)oc1C(F)(F)F
IC50 (Cytochrome P450 2D6): > 50 µM | bioavailability [1]: 33% | Cmax [2]: 4.8 µM | bioavailability [3]: 73% | Activity (Rattus norvegicus [4]): 15% | Cmax [5]: 34.8 µM | solubility [6]: 0.0154 mg/mL (≈ 27 µM) | pKa [7]: 5.78 | half-life [8]: 5.3 h | Vd [9]: 0.27 L/kg | Tmax [10]: 12 h | Activity (Rattus norvegicus [11]): 19% | Activity (Rattus norvegicus [12]): inactive | logD [13]: 2.34 | Vd [14]: 0.38 L/kg | Papp [15]: 245 nm/s | Activity (Rattus norvegicus [16]): 6% | IC50 [17]: 0.057 µM | AUC [18]: 567 µM·h | Activity (Rattus norvegicus [19]): 8% | half-life [20]: 8.6 h | Tmax [21]: 2 h | Activity (Rattus norvegicus [22]): Active | IC50 (Cytochrome P450 3A4): > 50 µM | clearance [23]: 0.078 L/h/kg | Activity (Rattus norvegicus [24]): Active | Activity (Rattus norvegicus [25]): 85%
